Laboratory results published in ChEMBL document CHEMBL1123581, “Differential blockade of muscarinic receptor subtypes by polymethylene tetraamines. Novel class of selective antagonists of cardiac M-2 muscarinic receptors” (J Med Chem, 1987).

What was measured:
[1] = target: Muscarinic acetylcholine receptor; test: Compound was evaluated for blocking activity on Muscarinic acetylcholine receptor in rat bladder
In short: (§1)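 Male rat terminal ileum segment (20 mm, ~5 cm from ileocecal junction) or 2-mm longitudinal bladder strip, in Krebs-type solution. After 30 min equilibration, cumulative furtrethonium iodide curves (~3-fold steps) at 30-min intervals; antagonist incubated 30 min. Isometric contraction recorded.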

[2] = target: Muscarinic acetylcholine receptor; test: Compound was evaluated for blocking activity on Muscarinic acetylcholine receptor in guinea pig atria; format: protein assay, Cavia porcellus
[3] = target: Muscarinic acetylcholine receptor; test: Compound was evaluated for blocking activity on Muscarinic acetylcholine receptor in rat ileum; format: tissue-based; in short: as §1
[4] = Selectivity ratio of pA2 of guinea pig atria to pA2 of rat bladder
In short: (§2)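 Computed as the antilog of the difference between pA2 values for the two tissues (atria/ileum, atria/bladder, ileum/bladder). Each pA2 is a Schild value from muscarinic agonist dose ratios at three antagonist concentrations, each n≥5.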

[5] = Selectivity ratio of pA2 of rat ileum to pA2 of rat bladder; format: tissue-based; in short: as §2
[6] = Selectivity ratio of pA2 of guinea pig atria to pA2 of rat ileum; format: tissue-based; in short: as §2

Row | SMILES | pA2 [1] | pA2 [2] | pA2 [3] | Ratio [4] | Ratio [5] | Ratio [6]
1 | COc1ccccc1CNCCCCCCNCCCCCCCCCNCCCCCCNCc1ccccc1OC.Cl.Cl.Cl.Cl | 6.08 | 7.96 | 5.81 | – | – | –
2 | COc1ccccc1CNCCCCCCNCCCCCCNCCCCCCNCc1ccccc1OC.Cl.Cl.Cl.Cl | 5.57 | 6.87 | 5.29 | 20 | 0.52 | 38
3 | COc1ccccc1CNCCCCCCNCCCCCCCCCCNCCCCCCNCc1ccccc1OC.Cl.Cl.Cl.Cl | 5.49 | 7.71 | 5.73 | 166 | 1.74 | 95
4 | COc1ccccc1CNCCCCCCNCCCCCCCCCCCCNCCCCCCNCc1ccccc1OC.Cl | 7.13 | 7.35 | 7.62 | 1.66 | 3.09 | 0.54
